Experimental data from different studies.
Protocols differ between the studies behind these lines.
Target: Tyrosine-protein kinase receptor Tie-1 (TIE1, Homo sapiens, UniProt P35590)

O=C(c1ccc(Nc2ncc(Cl)c(-c3cc4ccccc4s3)n2)cc1)N1CCC(N2CCCC2)CC1 — remaining binding (binding, competition with immobilised ligand; 1 µM): 4.8%
O=C(O)[C@@H]1[C@@H](Cn2nnc3ccccc3c2=O)CC[C@H]1C(=O)c1ccc(OCCC2CCOCC2)cc1 — remaining binding (cell-free assay, competition with immobilised ligand; 1 µM): 100%
O=C(c1ccc(Nc2nccc(-c3cc4ccccc4s3)n2)cc1)N1CCC(N2CCCC2)CC1 — remaining binding (binding, competition with immobilised ligand; 1 µM): 23%
O=C(NCC1CCOCC1)c1n[nH]cc1NC(=O)c1c(F)cccc1F — remaining binding (binding, competition with immobilised ligand; 1 µM): 85%
c1cncc(-c2cccc(Nc3nccc(NC4CCCCC4)n3)c2)c1 — remaining binding (binding, competition with immobilised ligand; 10 µM): 17%
CCc1ccccc1C(=O)Nc1n[nH]c2c(C)c(F)c(C3C(C#N)=C(C)N(C)C(C)=C3C#N)cc12 — remaining binding (cell-free assay, competition with immobilised ligand; 1 µM): 100%
CN(CCCC(F)(F)F)c1nccc(-c2cnn3ncccc23)n1 — remaining binding (binding; 1 µM): 100%
Cc1noc([C@H]2C[C@@H](c3ccc(C(F)(F)F)cc3)CN(C(=O)N3CCS(=O)(=O)C3)C2)n1 — remaining binding (cell-free assay, competition with immobilised ligand; 1 µM): 89%
CN(C)c1nccc(-c2cnn3ncccc23)n1 — remaining binding (binding; 1 µM): 100%
COc1cnc(Nc2cccc(S(N)(=O)=O)c2)nc1N1CCN(c2ccccc2)CC1 — remaining binding (binding, competition with immobilised ligand; 1 µM): 99%
CS(=O)(=O)NCC[C@H](NC(=O)c1cncc2c1cnn2-c1ccc(F)cc1)c1ccnc(S(C)(=O)=O)c1 — remaining binding (cell-free assay, competition with immobilised ligand; 1 µM): 100%
C[C@H]1CCN(c2nccc(-c3cnn4ncccc34)n2)C1 — remaining binding (binding; 1 µM): 75%
O=C(c1ccc(Nc2ncc(Cl)c(-c3ccc(Cl)s3)n2)cc1)N1CCC(N2CCCC2)CC1 — remaining binding (binding, competition with immobilised ligand; 1 µM): 18%
N[C@H]1CCN(c2nccc(-c3cnn4ncccc34)n2)C1 — remaining binding (binding; 1 µM): 100%
CS(=O)(=O)N1CCCC(NC(=O)[C@H](CCC2CCCCC2)NC(=O)c2ccc(CNC(=O)c3cnc4ccccn34)cc2)C1 (stereo partly shown) — remaining binding (cell-free assay, competition with immobilised ligand; 0.1 µM): 100%
CNC(=O)[C@@H]1CC[C@@H](n2c(-c3ccc4cnccc4c3)nc3ccc(C(=O)NCc4cccc(C(N)=O)c4)cc32)C1 — remaining binding (binding, competition with immobilised ligand; 1 µM): 85%
c1cnn2ncc(-c3ccnc(N4CCC45COC5)n3)c2c1 — remaining binding (binding; 1 µM): 100%
C[C@@H](c1cccc(C#N)c1)n1cc(Cl)cc(C(N)=O)c1=N — remaining binding (cell-free assay, competition with immobilised ligand; 1 µM): 87%
F[C@@H]1CCN(c2nccc(-c3cnn4ncccc34)n2)C1 — remaining binding (binding; 1 µM): 100%
O=S(=O)(NC1CCC(c2cc(F)ccc2F)(S(=O)(=O)c2ccc(Cl)cc2)CC1)C(F)(F)F (stereo not shown) — remaining binding (cell-free assay, competition with immobilised ligand; 1 µM): 100%
COc1ccnn2ncc(-c3ccnc(N(C)C)n3)c12 — remaining binding (binding; 1 µM): 81%
Nc1ncc2c(n1)-c1c([nH]c3ccc(C#CC4CC4)cc13)CCCC2 — remaining binding (binding, competition with immobilised ligand; 1 µM): 96%
